The subject of test [1] is Rattus norvegicus. Kind of test: In vivo inhibitory activity against ovum implantation in female rat after subcutaneous administration; i = No effect. Format: functional, organism-based. The method, boiled down: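 Adult proestrus Ivanovas female rats paired with males of proven fertility; sperm-positive next morning (day 1), randomised 4-10 per group. Single sc dose on day 5; killed day 12, uteri inspected for fetuses or implantation sites, none counting as inhibited.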

Test [2] deals with Serotonin (5-HT) receptor. Kind of test: In vitro inhibitory activity against serotonin receptor from whole rat brain using [3H]5-HT as radioligand.
Test [3] concerns Rattus norvegicus. Kind of test: In vivo against inhibitory against lactation in female rat after peroral administration; i = No effect. The test is classed as functional, organism-based.
In test [4] the test system is Rattus norvegicus. Kind of test: In vivo inhibitory activity against basal prolactin in male rat after subcutaneous administration. The test is classed as functional. The settings on record: sc, read-out: ID50 (the source's name). In a few lines: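 Male rats given one subcutaneous injection and decapitated 4 h later; trunk blood serum collected. One to three groups of three rats per dose, sera of three rats pooled equally. Prolactin measured by double-antibody RIA, expressed against NIH rat Prl RP-1 standard. Dose giving 50% serum prolactin reduction estimated graphically.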

Test [5] has as its system Rattus norvegicus. Kind of test: In vivo inhibitory activity against ovum implantation in female rat after subcutaneous administration. The settings on record: sc, read-out: ID50 (the source's name). Format: functional. The method, boiled down:
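Adult proestrus Ivanovas female rats mated with fertile males; sperm-positive females randomised next morning (day 1), 4-10 per group. Single subcutaneous dose on day 5; killed day 12, uteri inspected for fetuses or implantation sites, absence counted as inhibition.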

The subject of test [6] is Rattus norvegicus. Kind of test: In vivo inhibitory against lactation in female rat after peroral administration. Format: functional. The settings on record: po, read-out: ID50 (the source's name). In a few lines:
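[…] rats dosed once daily from day 5 to 8. Nursing behaviour checked daily; dams losing more than two pups excluded.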

The target in test [7] is T1, Adrenergic receptor alpha-1 (Rattus norvegicus, UniProt P15823+P23944+P43140).
T1 sequence (P15823 whole entry): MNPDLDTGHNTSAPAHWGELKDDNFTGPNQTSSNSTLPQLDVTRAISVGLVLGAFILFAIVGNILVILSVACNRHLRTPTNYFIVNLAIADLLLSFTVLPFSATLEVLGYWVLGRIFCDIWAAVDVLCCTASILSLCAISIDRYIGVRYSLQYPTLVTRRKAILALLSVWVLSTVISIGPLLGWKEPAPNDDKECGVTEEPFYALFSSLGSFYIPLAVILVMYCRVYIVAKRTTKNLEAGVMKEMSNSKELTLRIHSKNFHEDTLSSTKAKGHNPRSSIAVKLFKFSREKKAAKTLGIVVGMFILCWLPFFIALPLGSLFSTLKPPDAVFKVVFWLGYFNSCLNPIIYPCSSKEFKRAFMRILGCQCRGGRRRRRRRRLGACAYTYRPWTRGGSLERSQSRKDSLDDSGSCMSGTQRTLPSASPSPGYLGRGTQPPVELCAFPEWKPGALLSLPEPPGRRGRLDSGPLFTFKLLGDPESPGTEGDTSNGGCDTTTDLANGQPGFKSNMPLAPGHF
T1 sequence (P23944 whole entry): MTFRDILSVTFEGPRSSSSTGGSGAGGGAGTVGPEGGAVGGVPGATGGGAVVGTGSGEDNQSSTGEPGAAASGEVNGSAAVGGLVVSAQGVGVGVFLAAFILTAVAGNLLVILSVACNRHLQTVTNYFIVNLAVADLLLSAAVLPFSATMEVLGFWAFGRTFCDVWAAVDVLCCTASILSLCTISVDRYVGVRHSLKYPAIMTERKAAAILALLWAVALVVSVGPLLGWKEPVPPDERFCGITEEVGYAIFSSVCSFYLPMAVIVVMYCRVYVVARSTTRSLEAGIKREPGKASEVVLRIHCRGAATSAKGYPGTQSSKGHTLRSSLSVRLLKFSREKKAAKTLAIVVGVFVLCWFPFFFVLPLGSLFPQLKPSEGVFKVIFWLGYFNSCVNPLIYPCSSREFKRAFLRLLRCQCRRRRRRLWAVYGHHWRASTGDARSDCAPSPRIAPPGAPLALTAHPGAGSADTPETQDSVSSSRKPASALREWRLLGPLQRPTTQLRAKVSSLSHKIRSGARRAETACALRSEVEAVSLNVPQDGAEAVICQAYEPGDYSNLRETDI
T1 sequence (P43140 whole entry): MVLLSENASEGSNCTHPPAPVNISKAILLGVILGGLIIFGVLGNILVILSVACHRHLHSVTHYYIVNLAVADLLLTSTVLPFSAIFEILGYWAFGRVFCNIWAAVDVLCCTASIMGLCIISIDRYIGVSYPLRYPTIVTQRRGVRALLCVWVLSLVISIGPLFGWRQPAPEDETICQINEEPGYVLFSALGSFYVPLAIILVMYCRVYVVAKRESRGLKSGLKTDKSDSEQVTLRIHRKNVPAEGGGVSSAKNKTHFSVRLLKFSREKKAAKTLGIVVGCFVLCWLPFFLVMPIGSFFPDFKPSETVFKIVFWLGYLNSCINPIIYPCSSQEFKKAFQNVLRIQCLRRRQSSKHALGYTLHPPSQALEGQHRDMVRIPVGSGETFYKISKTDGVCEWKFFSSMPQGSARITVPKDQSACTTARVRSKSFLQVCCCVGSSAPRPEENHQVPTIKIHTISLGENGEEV
Kind of test: In vitro inhibitory activity against alpha-1 adrenergic receptor from whole rat brain using [3H]WB-4101 as radioligand. In a few lines: (§1)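 Displacement binding on brain homogenates as earlier described; four to six test concentrations typically, each incubated in triplicate. IC50 in nM derived by appropriately weighted regression analysis.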

The target of test [8] is Serotonin (5-HT) receptor. Kind of test: In vitro inhibitory activity against serotonin receptor from rat frontal cortex using [3H]spiperone as radioligand. Format: tissue-based.
Test [9] addresses T2, Dopamine receptor (Bos taurus, UniProt Q95136+P20288). Kind of test: In vitro inhibitory activity against dopamine receptor from calf caudate using [3H]dopamine as radioligand. The test is classed as protein assay. The method, boiled down:
as §1

The target of test [10] is T2, Dopamine receptor. Kind of test: In vitro inhibitory activity against dopamine receptor from calf caudate using [3H]spiperone as radioligand. The test is classed as protein assay. The method, boiled down:
as §1

In test [11] the target is T3, Adrenergic receptor alpha-2 (Rattus norvegicus, UniProt P22086+P19328+P22909).
T3 sequence (P22086 whole entry): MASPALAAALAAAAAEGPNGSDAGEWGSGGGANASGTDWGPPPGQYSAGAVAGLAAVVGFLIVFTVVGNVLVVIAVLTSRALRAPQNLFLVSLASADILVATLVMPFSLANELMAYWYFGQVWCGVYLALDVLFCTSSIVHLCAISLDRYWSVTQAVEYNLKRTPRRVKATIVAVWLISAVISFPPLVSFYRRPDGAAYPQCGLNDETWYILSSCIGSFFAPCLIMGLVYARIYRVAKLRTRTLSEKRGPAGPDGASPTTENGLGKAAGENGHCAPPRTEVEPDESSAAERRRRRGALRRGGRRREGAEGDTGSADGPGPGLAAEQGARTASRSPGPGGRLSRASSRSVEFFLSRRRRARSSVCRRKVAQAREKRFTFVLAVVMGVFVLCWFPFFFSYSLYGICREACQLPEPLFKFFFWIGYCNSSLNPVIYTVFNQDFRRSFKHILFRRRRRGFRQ
T3 sequence (P19328 whole entry): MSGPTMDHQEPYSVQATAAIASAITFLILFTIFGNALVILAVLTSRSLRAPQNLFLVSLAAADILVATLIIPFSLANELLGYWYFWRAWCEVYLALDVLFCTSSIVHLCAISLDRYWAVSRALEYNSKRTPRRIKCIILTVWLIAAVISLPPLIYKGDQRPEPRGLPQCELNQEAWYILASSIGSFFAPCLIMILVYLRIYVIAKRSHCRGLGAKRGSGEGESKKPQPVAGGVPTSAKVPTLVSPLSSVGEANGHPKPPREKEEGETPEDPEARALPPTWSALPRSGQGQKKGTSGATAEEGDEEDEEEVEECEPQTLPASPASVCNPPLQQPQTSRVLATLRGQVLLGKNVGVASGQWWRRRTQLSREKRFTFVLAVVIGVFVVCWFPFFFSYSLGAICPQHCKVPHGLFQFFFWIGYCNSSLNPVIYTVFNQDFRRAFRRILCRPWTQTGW
T3 sequence (P22909 whole entry): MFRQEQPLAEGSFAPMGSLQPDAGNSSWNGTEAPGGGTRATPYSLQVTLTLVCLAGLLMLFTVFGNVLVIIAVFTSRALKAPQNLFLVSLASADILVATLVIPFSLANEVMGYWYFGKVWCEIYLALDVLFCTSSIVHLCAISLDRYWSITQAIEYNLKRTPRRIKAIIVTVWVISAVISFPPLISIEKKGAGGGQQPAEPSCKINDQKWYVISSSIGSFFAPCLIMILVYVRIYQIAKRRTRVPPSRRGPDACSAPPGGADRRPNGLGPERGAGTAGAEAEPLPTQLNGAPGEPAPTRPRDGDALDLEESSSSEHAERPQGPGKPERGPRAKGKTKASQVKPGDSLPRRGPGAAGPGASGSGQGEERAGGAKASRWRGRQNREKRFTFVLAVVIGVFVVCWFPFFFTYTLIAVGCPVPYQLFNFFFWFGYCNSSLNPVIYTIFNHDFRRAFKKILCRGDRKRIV
Kind of test: In vitro inhibitory activity against alpha-2 adrenergic receptor from rat brain minus cerebellum using [3H]clonidine as radioligand. The test is classed as tissue-based. The method, boiled down:
as §1

The values that follow come from ChEMBL document CHEMBL1122961 (J Med Chem, 1985).

A word on the IC50: it is the concentration that gives 50% inhibition. Low readings indicate greater potency in that assay, high ones weaker potency in that assay.

Calls of active or inactive are those of the source. The rule behind the calls is not given here. Where only a bound is given, the exact number is not on record here.

As for `CN1CCc2cccc3c2[C@H]1Cc1ccc(O)c(O)c1-3` [APOMORPHINE], the ID50 result in the test with Rattus norvegicus [1] and with Rattus norvegicus [3] was “inactive” in each case. The compound further displayed a 50% inhibitory concentration (IC50) in test [2] above 10000 nM.

Consider `CCCN1CC(NS(=O)(=O)N(CC)CC)CC2Cc3c(O)cccc3CC21` (stereo not drawn) [QUINAGOLIDE], for which the ED50 with Rattus norvegicus [4] was found to be 0.005 mg/kg; with Rattus norvegicus [5], 0.017 mg/kg; with Rattus norvegicus [6], 0.03 mg/kg.

On to `CCCN1C[C@H](CSC)C[C@@H]2c3cccc4[nH]cc(c34)C[C@H]21` [PERGOLIDE], for which the IC50 is on record as 550 nM in [7], 140 nM in [8] and 385 nM in [2]. Besides, the ED50 in the test with Rattus norvegicus [4] was determined as 0.0013 mg/kg; with Rattus norvegicus [5], 0.021 mg/kg.

Take `CCN(CC)S(=O)(=O)N[C@H]1C[C@@H]2c3cccc4[nH]cc(c34)C[C@H]2N(C)C1` [ETISULERGINE]: the figures for the ED50 with Rattus norvegicus [5] and with Rattus norvegicus [6] were 0.028 mg/kg and 0.19 mg/kg, respectively. Besides, the IC50 in [2] is recorded as above 5000 nM.

With `CCCN1C[C@@H](CSC)C[C@@H]2Cc3c(O)cccc3C[C@H]21`, the 50% inhibitory concentration (IC50) in [7] came to 640 nM; on Dopamine receptor [9] it was 22 nM; in test [8] it was 720 nM; on Dopamine receptor [10] it was 60 nM; in [11], 250 nM; in test [2] it was 2000 nM. In addition, the ED50 worked out at 0.004 mg/kg with Rattus norvegicus [4], 0.018 mg/kg in the test on Rattus norvegicus [5] and 0.058 mg/kg in the test with Rattus norvegicus [6].
